Laboratory results reported in ChEMBL document CHEMBL3045713, “The fungicidal terpenoids and essential oil from Litsea cubeba in Tibet” (Molecules, 2010).

Tests used:
Format in all cases: functional
Sclerotinia sclerotiorum [1] = assay: Fungicidal activity against Sclerotinia sclerotiorum assessed as inhibition of mycelium growth at 272 uM at 25 +/- 0.5 degC
How it was run: (§1)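 Mycelium growth rate test. Test sample dissolved in acetone and mixed into potato dextrose agar at the stated concentration, then fungal mycelial cakes were placed on the plates. Acetone served as blank and carbendazim as positive control. Plates were incubated at 25 ± 0.5 °C until the blank grew completely. Colony diameters were then measured, and inhibitory ratio was calculated against the blank mean. Three replicates were run.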

Fusarium graminearum [2] = assay: Fungicidal activity against Fusarium graminearum assessed as inhibition of mycelium growth at 272 uM at 25 +/- 0.5 degC; how it was run: as §1
Fusarium oxysporum [3] = assay: Fungicidal activity against Fusarium oxysporum assessed as inhibition of mycelium growth at 272 uM at 25 +/- 0.5 degC; how it was run: as §1
Verticillium dahliae = assay: Fungicidal activity against Verticillium dahliae assessed as inhibition of mycelium growth at 272 uM at 25 +/- 0.5 degC; how it was run: as §1
[4] = system: Colletotrichum lindemuthianum; assay: Fungicidal activity against Colletotrichum lindemuthianum assessed as inhibition of mycelium growth at 272 uM at 25 +/- 0.5 degC; how it was run: as §1
Pseudocercospora musae [5] = assay: Fungicidal activity against Pseudocercospora musae assessed as inhibition of mycelium growth at 272 uM at 25 +/- 0.5 degC; how it was run: as §1
Thanatephorus cucumeris [6] = assay: Fungicidal activity against Thanatephorus cucumeris assessed as inhibition of mycelium growth at 272 uM at 25 +/- 0.5 degC; how it was run: as §1
Alternaria alternata [7] = assay: Fungicidal activity against Alternaria alternata assessed as inhibition of mycelium growth at 272 uM at 25 +/- 0.5 degC; how it was run: as §1
Alternaria mali [8] = assay: Fungicidal activity against Alternaria mali assessed as inhibition of mycelium growth at 272 uM at 25 +/- 0.5 degC; how it was run: as §1
Phytophthora infestans [9] = assay: Fungicidal activity against Phytophthora infestans assessed as inhibition of mycelium growth at 272 uM at 25 +/- 0.5 degC; how it was run: as §1
Fusarium verticillioides [10] = assay: Fungicidal activity against Fusarium verticillioides assessed as inhibition of mycelium growth at 272 uM at 25 +/- 0.5 degC; how it was run: as §1
[11] = system: Colletotrichum gloeosporioides; assay: Fungicidal activity against Colletotrichum gloeosporioides assessed as inhibition of mycelium growth at 272 uM at 25 +/- 0.5 degC; how it was run: as §1
Botrytis cinerea [12] = assay: Fungicidal activity against Botryotinia fuckeliana assessed as inhibition of mycelium growth at 272 uM at 25 +/- 0.5 degC; how it was run: as §1
Pseudocercospora musae [13] = assay: Fungicidal activity against Pseudocercospora musae assessed as inhibition of mycelium growth at 588 uM at 25 +/- 0.5 degC; how it was run: as §1
[14] = system: Colletotrichum gloeosporioides; assay: Fungicidal activity against Colletotrichum gloeosporioides assessed as inhibition of mycelium growth at 588 uM at 25 +/- 0.5 degC; how it was run: as §1
[15] = system: Botryosphaeria berengeriana; assay: Fungicidal activity against Botryosphaeria berengeriana assessed as inhibition of mycelium growth at 588 uM at 25 +/- 0.5 degC; how it was run: as §1
Alternaria alternata [16] = assay: Fungicidal activity against Alternaria alternata assessed as inhibition of mycelium growth at 588 uM at 25 +/- 0.5 degC; how it was run: as §1
Thanatephorus cucumeris [17] = assay: Fungicidal activity against Thanatephorus cucumeris assessed as inhibition of mycelium growth at 588 uM at 25 +/- 0.5 degC; how it was run: as §1
Fusarium oxysporum [18] = assay: Fungicidal activity against Fusarium oxysporum assessed as inhibition of mycelium growth at 588 uM at 25 +/- 0.5 degC; how it was run: as §1
Sclerotinia sclerotiorum [19] = assay: Fungicidal activity against Sclerotinia sclerotiorum assessed as inhibition of mycelium growth at 588 uM at 25 +/- 0.5 degC; how it was run: as §1
Sclerotinia sclerotiorum [20] = assay: Fungicidal activity against Sclerotinia sclerotiorum assessed as inhibition of mycelium growth at 52 uM at 25 +/- 0.5 degC; how it was run: as §1
Alternaria mali [21] = assay: Fungicidal activity against Alternaria mali assessed as inhibition of mycelium growth at 52 uM at 25 +/- 0.5 degC; how it was run: as §1
Fusarium oxysporum [22] = assay: Fungicidal activity against Fusarium oxysporum assessed as inhibition of mycelium growth at 52 uM at 25 +/- 0.5 degC; how it was run: as §1
Botrytis cinerea [23] = assay: Fungicidal activity against Botryotinia fuckeliana assessed as inhibition of mycelium growth at 52 uM at 25 +/- 0.5 degC; how it was run: as §1
[24] = system: Colletotrichum gloeosporioides; assay: Fungicidal activity against Colletotrichum gloeosporioides assessed as inhibition of mycelium growth at 52 uM at 25 +/- 0.5 degC; how it was run: as §1
Fusarium verticillioides [25] = assay: Fungicidal activity against Fusarium verticillioides assessed as inhibition of mycelium growth at 52 uM at 25 +/- 0.5 degC; how it was run: as §1
Fusarium graminearum [26] = assay: Fungicidal activity against Fusarium graminearum assessed as inhibition of mycelium growth at 52 uM at 25 +/- 0.5 degC; how it was run: as §1
Thanatephorus cucumeris [27] = assay: Fungicidal activity against Thanatephorus cucumeris assessed as inhibition of mycelium growth at 52 uM at 25 +/- 0.5 degC; how it was run: as §1
Phytophthora infestans [28] = assay: Fungicidal activity against Phytophthora infestans assessed as inhibition of mycelium growth at 52 uM at 25 +/- 0.5 degC; how it was run: as §1

`CC1=CC(=O)O[C@@H](C(C)(C)O)CC1` was tested, and the inhibition at 272 µM (Sclerotinia sclerotiorum [1]) was 81.8%, the inhibition at 272 µM (Fusarium graminearum [2]) was 73.8% and the inhibition at 272 µM (Fusarium oxysporum [3]) was 53.5%. The inhibition at 272 µM (Verticillium dahliae) was 66.6%, the inhibition at 272 µM [4] was 62.3% and the inhibition at 272 µM (Pseudocercospora musae [5]) was 65.5%. For the same compound, the inhibition at 272 µM (Thanatephorus cucumeris [6]) was 80.2%, the inhibition at 272 µM (Alternaria alternata [7]) was 70.9% and the inhibition at 272 µM (Alternaria mali [8]) was 66%. It also gave an inhibition at 272 µM (Phytophthora infestans [9]) of 66.4%, an inhibition at 272 µM (Fusarium verticillioides [10]) of 55.6% and an inhibition at 272 µM [11] of 71.1%. The inhibition at 272 µM (Botrytis cinerea [12]) was 72%.
`C/C(=C\C=C\C(C)(C)O)C(=O)O` [LITSEACUBEBIC ACID] was tested, and the inhibition at 588 µM (Pseudocercospora musae [13]) was 78.9%, the inhibition at 588 µM [14] was 71.2% and the inhibition at 588 µM [15] was 59.2%. The inhibition at 588 µM (Alternaria alternata [16]) was 57.8%, the inhibition at 588 µM (Thanatephorus cucumeris [17]) was 76.8% and the inhibition at 588 µM (Fusarium oxysporum [18]) was 56.7%. For the same compound, the inhibition at 588 µM (Sclerotinia sclerotiorum [19]) was 86.7%.
For `COC(=O)Nc1nc2ccccc2[nH]1` [CARBENDAZIM], the inhibition at 52 µM (Sclerotinia sclerotiorum [20]) was 100%, the inhibition at 52 µM (Alternaria mali [21]) was 100% and the inhibition at 52 µM (Fusarium oxysporum [22]) was 100%. The inhibition at 52 µM (Botrytis cinerea [23]) was 100%, the inhibition at 52 µM [24] was 100% and the inhibition at 52 µM (Fusarium verticillioides [25]) was 100%. The inhibition at 52 µM (Fusarium graminearum [26]) was 100%, the inhibition at 52 µM (Thanatephorus cucumeris [27]) was 100% and the inhibition at 52 µM (Phytophthora infestans [28]) was 100%.
